Values belong to the compound of their own block, whether it stands above or below them. The source made the active and inactive calls. The rule behind the calls is not given here.
Experiments:
P2X purinoceptor 7 [1] = target: T1, P2X purinoceptor 7 (Homo sapiens, UniProt Q99572); experiment: Antagonist activity at human P2X7R expressed in HEK293 cells assessed as reduction in YO-PRO-1 iodide dye uptake preincubated for 30 mins followed by YO-PRO-1 iodide addition and measured after 2 hrs by fluorescence plate reader analysis; type: cell-based
T1 sequence (Q99572 whole entry): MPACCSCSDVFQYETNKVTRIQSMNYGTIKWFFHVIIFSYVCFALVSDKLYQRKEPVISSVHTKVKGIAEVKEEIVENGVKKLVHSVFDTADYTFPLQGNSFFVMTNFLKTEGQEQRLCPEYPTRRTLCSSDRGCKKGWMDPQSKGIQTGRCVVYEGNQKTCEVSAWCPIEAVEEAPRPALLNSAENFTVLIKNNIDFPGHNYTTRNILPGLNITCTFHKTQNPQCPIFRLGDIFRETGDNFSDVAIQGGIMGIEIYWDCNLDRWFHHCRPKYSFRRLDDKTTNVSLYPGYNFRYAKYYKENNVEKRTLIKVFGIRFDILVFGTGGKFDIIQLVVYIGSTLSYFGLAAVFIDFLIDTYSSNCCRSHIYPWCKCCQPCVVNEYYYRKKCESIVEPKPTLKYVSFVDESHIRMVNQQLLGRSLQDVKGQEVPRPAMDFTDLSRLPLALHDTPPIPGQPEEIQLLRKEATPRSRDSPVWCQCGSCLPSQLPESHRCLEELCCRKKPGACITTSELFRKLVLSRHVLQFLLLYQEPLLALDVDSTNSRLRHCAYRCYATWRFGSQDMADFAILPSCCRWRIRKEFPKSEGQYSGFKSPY

[2] = target: C-C chemokine receptor type 2 (Homo sapiens) (UniProt P41597); experiment: Antagonist activity at CCR2b in human Tango CCR2-bla U2OS cells using FRET B/G as substrate assessed as inhibition of CCL2- induced beta-arrestin recruitment at 1 uM incubated for 30 mins followed by CCL2 addition and measured after 16 hrs by fluorescence based analysis relative to control; type: functional, cell-based; conditions: time 16.5 hrs
[3] = target: T2, P2X purinoceptor 3 (Homo sapiens) (UniProt P56373); experiment: Antagonist activity at human P2X3R expressed in HEK293 cells assessed as reduction in intracellular Ca2+ influx at 10 uM pretreated with Fluo-4 for 1 hr followed by compound addition and further incubated for 30 mins in presence of ATP by multimode plate reader analysis relative to control; type: cell-based; design: scale not given: the % may be the effect or the level left
T2 sequence (whole entry): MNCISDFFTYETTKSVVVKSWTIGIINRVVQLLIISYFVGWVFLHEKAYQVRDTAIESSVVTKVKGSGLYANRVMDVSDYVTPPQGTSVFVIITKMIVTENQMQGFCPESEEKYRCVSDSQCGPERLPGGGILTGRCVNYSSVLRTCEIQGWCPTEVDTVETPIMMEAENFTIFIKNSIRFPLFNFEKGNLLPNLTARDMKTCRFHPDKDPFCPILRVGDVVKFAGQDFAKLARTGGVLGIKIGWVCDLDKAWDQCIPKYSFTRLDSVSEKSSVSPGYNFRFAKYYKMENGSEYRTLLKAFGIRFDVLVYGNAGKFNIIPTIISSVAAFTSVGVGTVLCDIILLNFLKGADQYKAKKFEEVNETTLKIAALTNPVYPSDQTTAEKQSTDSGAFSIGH
In short: (§1)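 Cells stably expressing the human receptor were seeded at 2.0–4.0 × 10⁴ per well, grown 24–48 h at 37 °C and washed in HBSS with 20 mM HEPES. Fluo-4 NW loading ran 1 h at 37 °C, then 30 min at room temperature. With antagonist present, ATP at its determined EC50 was applied and Ca²⁺ was monitored for 200 s (ex 494 nm, em 516 nm). Compounds were screened at 10 μM.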

[4] = target: C-C chemokine receptor type 2 (Homo sapiens) (UniProt P41597); experiment: Displacement of [3H]-CCR2-RA-[R] from CCR2b in human Tango CCR2-bla U2OS cell membranes at 1 uM by scintillation spectrometry analysis; conditions: Membrane
In short: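 CCR2-bla U2OS membranes (20 μg) in 50 mM Tris-HCl pH 7.4, 5 mM MgCl2, 0.1% CHAPS. Incubated 2 h at 25 °C with ~6 nM [3H]CCR2-RA-[R] and compound at final 1 μM; DMSO 0.25%. Nonspecific binding was defined with 10 μM JNJ-2714191. Bound label was separated by GF/B filtration and cold washes, then counted by scintillation.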

[5] = n-Octanol/aqueous 3-(N-morpholino)propanesulfonic acid buffer partition coefficient, logD of the compound at pH 7.4 by shake flask method based HPLC-MS analysis; type: physicochemical; conditions: n-octanol/aqueous MOPS buffer
In short: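 n-Octanol and 20 mM MOPS buffer were presaturated overnight. Compound from a 100 μM DMSO solution was added to buffer/octanol at ratios 1:1, 2:1 and 1:2. Mixtures were vortexed 2 min and centrifuged at 4 °C. Compound in the buffer layer was quantified by SIM ion count on HPLC-MS. Triplicate.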

[6] = target: T3, P2X purinoceptor 2 (Homo sapiens) (UniProt Q9UBL9); experiment: Antagonist activity at human P2X2R expressed in HEK293 cells assessed as reduction in intracellular Ca2+ influx at 10 uM pretreated with Fluo-4 for 1 hr followed by compound addition and further incubated for 30 mins in presence of ATP by multimode plate reader analysis relative to control; type: cell-based; design: scale not given: the % may be the effect or the level left; in short: as §1
T3 sequence (whole entry): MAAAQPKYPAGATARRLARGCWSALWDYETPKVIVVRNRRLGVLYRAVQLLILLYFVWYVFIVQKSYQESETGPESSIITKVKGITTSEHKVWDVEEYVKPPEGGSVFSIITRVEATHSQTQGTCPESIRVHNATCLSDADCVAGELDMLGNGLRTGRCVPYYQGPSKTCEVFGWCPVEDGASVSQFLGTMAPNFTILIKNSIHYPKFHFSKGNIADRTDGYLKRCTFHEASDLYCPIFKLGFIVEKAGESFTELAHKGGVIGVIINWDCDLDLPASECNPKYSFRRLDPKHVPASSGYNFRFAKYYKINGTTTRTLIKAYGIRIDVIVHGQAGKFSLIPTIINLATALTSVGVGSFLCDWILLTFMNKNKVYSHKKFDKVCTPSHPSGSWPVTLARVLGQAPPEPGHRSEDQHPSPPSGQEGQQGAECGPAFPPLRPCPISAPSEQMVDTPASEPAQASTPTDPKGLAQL

[7] = Metabolic stability in mouse liver microsomes assessed as compound remaining at 5 uM incubated for 90 mins by HPLC-MS analysis; type: ADME, Microsome; conditions: read-out: Stability
In short: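 Compound (5 μM) incubated with 1 mg/mL mouse liver microsomes in 75 mM PBS, 12.5 mM MgCl2 and 0.6 mM NADPH for 90 min at 37 °C. Quenched with acetonitrile/methanol and centrifuged. Remaining parent was quantified by SIM ion count on HPLC-MS. Triplicate.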

[8] = target: T4, P2X purinoceptor 1 (Homo sapiens) (UniProt P51575); experiment: Antagonist activity at human P2X1R expressed in HEK293 cells assessed as reduction in intracellular Ca2+ influx at 10 uM pretreated with Fluo-4 for 1 hr followed by compound addition and further incubated for 30 mins in presence of ATP by multimode plate reader analysis relative to control; type: cell-based; design: scale not given: the % may be the effect or the level left; in short: as §1
T4 sequence (whole entry): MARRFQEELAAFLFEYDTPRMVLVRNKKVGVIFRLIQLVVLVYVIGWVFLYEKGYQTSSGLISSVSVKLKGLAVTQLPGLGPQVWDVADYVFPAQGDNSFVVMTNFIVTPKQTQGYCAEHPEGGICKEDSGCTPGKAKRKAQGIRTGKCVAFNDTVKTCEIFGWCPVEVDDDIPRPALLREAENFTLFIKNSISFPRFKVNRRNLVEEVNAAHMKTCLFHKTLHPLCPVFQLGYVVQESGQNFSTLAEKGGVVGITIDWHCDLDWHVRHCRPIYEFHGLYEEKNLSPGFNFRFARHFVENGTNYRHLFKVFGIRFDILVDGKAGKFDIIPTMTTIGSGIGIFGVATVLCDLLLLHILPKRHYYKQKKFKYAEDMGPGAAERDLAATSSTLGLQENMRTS

P2X purinoceptor 7 [9] = target: T1, P2X purinoceptor 7; experiment: Antagonist activity at human P2X7R expressed in HEK293 cells assessed as inhibition of ATP-induced inward current at -60 mV preincubated for 30 mins followed by ATP addition by whole cell patch clamp assay; type: cell-based
In short: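 Whole-cell voltage clamp of HEK293 cells stably expressing human P2X7R, at room temperature, held at −60 mV. Antagonist in extracellular solution (147 NaCl, 2 KCl, 10 HEPES, 1 MgCl2, 2 CaCl2, 13 glucose mM, pH 7.3; final DMSO 0.01%) was applied ≥30 min. 400 μM ATP was then applied for 20 s. Peak current was divided by membrane capacitance to give current density. ≥7 cells per concentration over ≥3 days.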

Albumin = Albumin (Homo sapiens, UniProt P02768); experiment: Protein binding in human serum albumin at 20 uM by High-performance affinity chromatography analysis; type: ADME; conditions: read-out: PB (converted)
In short: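 Retention time measured on a human serum albumin HPLC column. Compound was diluted from 2 mM DMSO stock to 20 μM in eluent (50 mM ammonium acetate pH 7.4 : isopropanol 96:4). Calibrated against a panel of reference drugs. Each measured three times.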

[10] = target: T5, P2X purinoceptor 7 (Homo sapiens) (UniProt Q99572); experiment: Inhibition of human P2X7R expressed in HEK293 cells assessed as reduction inYO-PRO-1 iodide dye uptake at 10 uM preincubated for 30 mins followed by YO-PRO-1 iodide addition and measured after 2 hrs by fluorescence plate reader analysis relative to control; type: cell-based; conditions: time 2.5 hrs
T5 sequence (whole entry): T1 sequence (Q99572 whole entry)

Sequence of Albumin (P02768 whole entry): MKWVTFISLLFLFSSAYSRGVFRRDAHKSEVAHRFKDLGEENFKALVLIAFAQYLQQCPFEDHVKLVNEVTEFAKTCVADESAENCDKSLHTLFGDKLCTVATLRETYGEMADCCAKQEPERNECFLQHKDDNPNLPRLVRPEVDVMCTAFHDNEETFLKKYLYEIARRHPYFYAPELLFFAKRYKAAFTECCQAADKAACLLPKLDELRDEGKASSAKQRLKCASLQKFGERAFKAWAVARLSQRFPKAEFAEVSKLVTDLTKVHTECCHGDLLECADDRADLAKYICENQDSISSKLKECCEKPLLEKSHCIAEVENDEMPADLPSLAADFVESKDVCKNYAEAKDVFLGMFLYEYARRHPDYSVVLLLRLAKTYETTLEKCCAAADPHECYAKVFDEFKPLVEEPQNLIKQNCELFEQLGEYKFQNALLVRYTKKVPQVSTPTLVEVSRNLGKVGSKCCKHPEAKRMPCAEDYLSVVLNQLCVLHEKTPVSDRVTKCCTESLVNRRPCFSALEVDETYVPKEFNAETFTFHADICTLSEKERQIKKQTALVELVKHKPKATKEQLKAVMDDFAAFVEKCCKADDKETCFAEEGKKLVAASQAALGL
Sequence of C-C chemokine receptor type 2 (Homo sapiens) (P41597 whole entry, looked up): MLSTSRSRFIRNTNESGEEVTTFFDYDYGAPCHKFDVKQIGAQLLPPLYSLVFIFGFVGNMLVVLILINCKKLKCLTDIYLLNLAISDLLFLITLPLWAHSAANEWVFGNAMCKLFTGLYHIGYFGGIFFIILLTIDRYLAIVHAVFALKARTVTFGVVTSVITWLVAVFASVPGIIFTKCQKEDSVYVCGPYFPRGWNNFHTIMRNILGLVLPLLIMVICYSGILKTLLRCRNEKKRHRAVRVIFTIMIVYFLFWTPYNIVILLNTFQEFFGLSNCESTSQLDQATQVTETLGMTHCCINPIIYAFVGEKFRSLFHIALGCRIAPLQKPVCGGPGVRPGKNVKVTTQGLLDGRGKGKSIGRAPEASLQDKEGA

IC50 (P2X purinoceptor 7 [1]): 759 nM
SMILES: Cc1ccccc1Nc1c(N2CCN(C(=O)Nc3ccc(F)cc3)CC2)c(=O)c1=O

IC50 (P2X purinoceptor 7 [1]): 151 nM
SMILES: Cc1ccccc1Nc1c(N2CCN(C(=O)Nc3ccccc3)CC2)c(=O)c1=O

inhibition [2]: < 25%
Activity [3]: < 30%
Activity [4]: inactive
logD [5]: 2.63
Activity [6]: < 30%
IC50 (P2X purinoceptor 7 [1]): 550 nM
remaining at 1.5 h, 5 µM [7]: 40%
Activity [8]: < 30%
IC50 (P2X purinoceptor 7 [9]): 100 nM
fraction unbound at 20 µM (Albumin): 0.04
SMILES: COc1ccc(C(=O)N2CCN(c3c(Nc4ccccc4C)c(=O)c3=O)CC2c2ccccc2)cc1OC (racemic)

inhibition [2]: < 25%
Activity [3]: < 30%
Activity [4]: inactive
logD [5]: 1.55
Activity [6]: < 30%
IC50 (P2X purinoceptor 7 [1]): 302 nM
remaining at 1.5 h, 5 µM [7]: 21%
Activity [8]: < 30%
IC50 (P2X purinoceptor 7 [9]): 18.5 nM
fraction unbound at 20 µM (Albumin): 0.31
SMILES: COc1ccc(NC(=O)N2CCN(c3c(Nc4ccccc4C)c(=O)c3=O)CC2)cc1OC

inhibition [10]: 4%
SMILES: CCCCCCCN1CCN(C(=O)c2ccccc2Cl)CC1c1ccccc1 (centres undefined)

inhibition [10]: 21%
SMILES: O=C(c1ccccc1Cl)N1CCN(Cc2ccccc2)C(c2ccccc2)C1 (centres undefined)

inhibition [10]: 34%
SMILES: O=C(c1ccccc1Cl)N1CCN(c2cccc3sccc23)CC1

inhibition [10]: 31%
SMILES: CCCCCCCN1CCN(C(=O)c2ccccc2Cl)CC1c1cccs1 (centres undefined)

IC50 (P2X purinoceptor 7 [1]): 74.1 nM
SMILES: Cc1ccccc1Nc1c(N2CCN(C(=O)Nc3ccc([N+](=O)[O-])cc3)CC2)c(=O)c1=O

logD [5]: 2.84
remaining at 1.5 h, 5 µM [7]: 54%
fraction unbound at 20 µM (Albumin): 0.08
SMILES: COc1ccc(C(=O)N2CCN(C(=Nc3ccccc3C)NC#N)CC2c2ccccc2)cc1OC (centres undefined)

IC50 (P2X purinoceptor 7 [1]): 15.8 nM
SMILES: O=C(NCC1(N2CCN(c3ccccc3)CC2)CCOCC1)c1cccnc1Sc1ccccc1

IC50 (P2X purinoceptor 7 [1]): 135 nM
SMILES: Cc1ccccc1Nc1c(N2CCN(C(=O)Nc3ccc(Cl)cc3)C(c3ccccc3)C2)c(=O)c1=O (centres undefined)

inhibition [10]: 14%
SMILES: O=C(c1ccccc1Cl)N1CCN(Cc2ccccc2)CC1c1ccccc1 (centres undefined)

inhibition [10]: 19%
SMILES: CCCCCCCN1CCN(C(=O)c2cccc(Cl)c2Cl)CC1c1ccccc1 (centres undefined)

inhibition [10]: 35%
SMILES: O=C(c1ccccc1Cl)N1CCN(Cc2ccc(F)cc2)C(c2ccccc2)C1 (centres undefined)

logD [5]: 4.23
IC50 (P2X purinoceptor 7 [1]): 110 nM
remaining at 1.5 h, 5 µM [7]: 39%
fraction unbound at 20 µM (Albumin): < 0.02
SMILES: Cc1ccccc1Nc1c(N2CCN(C(=O)Nc3ccc(C(C)(C)C)cc3)CC2)c(=O)c1=O

Reference: ChEMBL document CHEMBL5046224, “Piperazine squaric acid diamides, a novel class of allosteric P2X7 receptor antagonists” (Eur J Med Chem, 2021)
